Measurements taken from ChEMBL document CHEMBL1268956, “3-Urea-1-(phenylmethyl)-pyridones as novel, potent, and selective EP3 receptor antagonists” (Bioorg Med Chem Lett, 2010).
pIC50, pKi: −log10 of the molar value.

Assays:
[1] = target: T1, Prostaglandin E2 receptor EP3 subtype (Homo sapiens, UniProt P43115); test: Antagonist activity at human EP3 receptor expressed in human U2OS cells assessed as inhibition of PGE2-induced intracellular calcium mobilization by FLIPR assay; assay type: functional, cell-based
T1 sequence (P43115 whole entry): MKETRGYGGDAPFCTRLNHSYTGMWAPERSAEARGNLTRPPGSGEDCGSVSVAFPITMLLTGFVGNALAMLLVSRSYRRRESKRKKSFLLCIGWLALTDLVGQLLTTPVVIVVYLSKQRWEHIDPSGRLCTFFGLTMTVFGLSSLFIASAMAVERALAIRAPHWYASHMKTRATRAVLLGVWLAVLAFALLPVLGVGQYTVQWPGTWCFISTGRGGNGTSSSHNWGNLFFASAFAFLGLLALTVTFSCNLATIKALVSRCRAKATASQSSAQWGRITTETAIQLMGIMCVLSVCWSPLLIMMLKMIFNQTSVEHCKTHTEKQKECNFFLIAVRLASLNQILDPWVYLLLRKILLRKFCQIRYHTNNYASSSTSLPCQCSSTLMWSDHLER

[2] = Permeability across artificial membrane; assay type: ADME; conditions: PAMPA; read-out: permeability
[3] = Clearance in rat blood at 1.2 mg/kg, iv and 2 mg/kg, po; assay type: ADME, organism-based
How it was run: (§1)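 Rats dosed at 1.2 mg/kg iv and 2.0 mg/kg po. Blood clearance, half-life, steady-state volume of distribution and oral bioavailability derived from the iv and po arms.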

[4] = Half life in rat blood at 1.2 mg/kg, iv and 2 mg/kg, po; assay type: ADME, organism-based; how it was run: as §1
[5] = Volume of distribution at steady state in rat blood at 1.2 mg/kg, iv and 2 mg/kg, po; assay type: ADME, organism-based; conditions: read-out: Vdss; how it was run: as §1
[6] = Oral bioavailability in rat blood at 1.2 mg/kg, iv and 2 mg/kg, po; assay type: ADME, organism-based; how it was run: as §1
Cytochrome P450 2C9 = Cytochrome P450 2C9 (Homo sapiens, UniProt P11712); test: Inhibition of CYP2C9; assay type: ADME
Sequence of Cytochrome P450 2C9 (P11712 whole entry): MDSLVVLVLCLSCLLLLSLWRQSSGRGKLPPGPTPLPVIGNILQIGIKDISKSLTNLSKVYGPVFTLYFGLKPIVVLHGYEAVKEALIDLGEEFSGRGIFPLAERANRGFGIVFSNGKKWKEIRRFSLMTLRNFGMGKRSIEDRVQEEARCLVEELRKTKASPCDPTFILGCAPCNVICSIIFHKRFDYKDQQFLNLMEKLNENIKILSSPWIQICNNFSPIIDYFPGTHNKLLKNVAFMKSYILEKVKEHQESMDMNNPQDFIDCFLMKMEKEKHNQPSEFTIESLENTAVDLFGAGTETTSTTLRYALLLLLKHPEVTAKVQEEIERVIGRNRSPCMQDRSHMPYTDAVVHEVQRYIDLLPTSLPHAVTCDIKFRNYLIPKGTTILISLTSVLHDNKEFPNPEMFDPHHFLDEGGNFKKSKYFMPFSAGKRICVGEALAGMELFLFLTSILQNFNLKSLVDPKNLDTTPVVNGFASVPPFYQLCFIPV

Cytochrome P450 2D6 = Cytochrome P450 2D6 (Homo sapiens, UniProt P10635); test: Inhibition of CYP2D6; assay type: ADME
Sequence of Cytochrome P450 2D6 (P10635 whole entry): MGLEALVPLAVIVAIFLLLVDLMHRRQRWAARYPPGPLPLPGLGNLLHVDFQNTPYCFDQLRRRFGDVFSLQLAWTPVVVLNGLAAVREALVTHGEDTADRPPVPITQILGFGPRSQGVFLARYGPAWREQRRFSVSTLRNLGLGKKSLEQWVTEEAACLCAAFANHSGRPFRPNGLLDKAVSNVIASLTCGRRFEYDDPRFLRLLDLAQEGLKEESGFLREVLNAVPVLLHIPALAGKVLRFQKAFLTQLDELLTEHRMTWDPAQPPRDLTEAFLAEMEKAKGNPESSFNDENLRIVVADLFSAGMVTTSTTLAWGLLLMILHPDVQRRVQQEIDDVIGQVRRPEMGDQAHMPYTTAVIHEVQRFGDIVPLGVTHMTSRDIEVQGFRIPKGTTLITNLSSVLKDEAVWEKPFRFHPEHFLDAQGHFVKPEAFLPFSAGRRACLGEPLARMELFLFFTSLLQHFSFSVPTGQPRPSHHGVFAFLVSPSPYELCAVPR

Cytochrome P450 3A4 = Cytochrome P450 3A4 (Homo sapiens, UniProt P08684); test: Inhibition of CYP3A4; assay type: ADME
Sequence of Cytochrome P450 3A4 (P08684 whole entry): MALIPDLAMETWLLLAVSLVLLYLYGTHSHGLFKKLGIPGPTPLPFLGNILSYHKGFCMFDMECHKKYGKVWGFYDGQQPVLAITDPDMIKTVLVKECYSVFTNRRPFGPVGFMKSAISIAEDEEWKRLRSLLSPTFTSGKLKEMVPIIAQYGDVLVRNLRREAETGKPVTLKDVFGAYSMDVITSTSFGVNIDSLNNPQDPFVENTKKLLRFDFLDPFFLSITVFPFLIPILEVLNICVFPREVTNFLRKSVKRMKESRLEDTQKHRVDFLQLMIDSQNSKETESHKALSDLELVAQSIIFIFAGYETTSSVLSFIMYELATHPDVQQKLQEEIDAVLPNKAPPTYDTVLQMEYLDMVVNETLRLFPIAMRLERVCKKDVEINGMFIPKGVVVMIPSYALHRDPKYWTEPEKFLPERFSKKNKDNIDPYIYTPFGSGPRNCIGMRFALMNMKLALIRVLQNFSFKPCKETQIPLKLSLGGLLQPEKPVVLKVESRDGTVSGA

Cytochrome P450 2C19 = Cytochrome P450 2C19 (Homo sapiens, UniProt P33261); test: Inhibition of CYP2C19; assay type: ADME
Sequence of Cytochrome P450 2C19 (P33261 whole entry): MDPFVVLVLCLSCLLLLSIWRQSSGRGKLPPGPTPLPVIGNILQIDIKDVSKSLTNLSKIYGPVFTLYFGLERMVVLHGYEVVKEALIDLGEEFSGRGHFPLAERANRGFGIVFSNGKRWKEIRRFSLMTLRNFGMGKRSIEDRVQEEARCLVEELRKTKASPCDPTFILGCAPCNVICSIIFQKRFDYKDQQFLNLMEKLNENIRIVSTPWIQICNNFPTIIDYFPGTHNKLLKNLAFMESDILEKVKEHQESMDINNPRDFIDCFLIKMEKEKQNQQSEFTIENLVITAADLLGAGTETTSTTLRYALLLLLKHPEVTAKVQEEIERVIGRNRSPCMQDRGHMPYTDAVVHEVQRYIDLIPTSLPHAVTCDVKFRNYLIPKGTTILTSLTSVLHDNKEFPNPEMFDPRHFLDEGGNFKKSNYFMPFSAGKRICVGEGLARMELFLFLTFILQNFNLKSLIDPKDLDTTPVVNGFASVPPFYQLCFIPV

SMILES	pKi [1]	further results
COc1ccc(NC(=O)Nc2cccn(Cc3ccccc3Cl)c2=O)cc1	< 4.60	
CCc1cccc(NC(=O)Nc2cccn(Cc3cccc(C(F)(F)F)c3)c2=O)c1	6.70	
N#Cc1cccc(NC(=O)Nc2cccn(Cc3ccccc3Cl)c2=O)c1	< 4.60	
COc1cccc(NC(=O)Nc2ccc(C)n(Cc3ccccc3Cl)c2=O)c1	5.90	
CCc1cccc(NC(=O)Nc2ccc(C)n(Cc3ccccc3Cl)c2=O)c1	6.90	
COc1ccccc1NC(=O)Nc1cccn(Cc2ccccc2Cl)c1=O	6.20	
CC(=O)c1cccc(NC(=O)Nc2cccn(Cc3ccccc3Cl)c2=O)c1	< 4.60	
COc1cccc(NC(=O)Nc2cc(C)cn(Cc3ccccc3Cl)c2=O)c1	5.90	
O=C(Nc1cccc(I)c1)Nc1cccn(Cc2ccccc2Cl)c1=O	6.40	
O=C(Nc1ccccc1I)Nc1cccn(Cc2ccccc2Cl)c1=O	5.30	
COc1cccc(CC(=O)Nc2cccn(Cc3ccccc3Cl)c2=O)c1	< 4.60	
CCc1cccc(NC(=O)Nc2cccn(Cc3ccccc3F)c2=O)c1	7.00	
O=C(Nc1ccccc1F)Nc1cccn(Cc2ccccc2Cl)c1=O	6.80	
CCc1ccc(NC(=O)Nc2cccn(Cc3ccccc3Cl)c2=O)cc1	< 4.60	
Cc1ccc(NC(=O)Nc2cccn(Cc3ccccc3Cl)c2=O)cc1	5.50	
CC(C)c1cccc(NC(=O)Nc2cccn(Cc3ccccc3Cl)c2=O)c1	7.20	
CCc1cccc(NC(=O)Nc2cccn(Cc3c(F)cccc3Cl)c2=O)c1	8.20	

SMILES	pKi [1]	further results
CCc1cccc(NC(=O)Nc2cccn(Cc3ccc(F)cc3Cl)c2=O)c1	6.90	
O=C(Nc1ccc(Cl)cc1)Nc1cccn(Cc2ccccc2Cl)c1=O	< 4.60	
COc1cccc(C(=O)Nc2cccn(Cc3ccccc3Cl)c2=O)c1	< 4.60	
COC(=O)Cc1cccc(NC(=O)Nc2cccn(Cc3ccccc3Cl)c2=O)c1	< 4.60	
Cc1ccccc1NC(=O)Nc1cccn(Cc2ccccc2Cl)c1=O	6.10	
COc1cccc(N(C)C(=O)Nc2cccn(Cc3ccccc3Cl)c2=O)c1	< 4.60	
O=C(Nc1ccccc1Cl)Nc1cccn(Cc2ccccc2Cl)c1=O	6.90	
CCc1cccc(NC(=O)Nc2cc(Cl)cn(Cc3ccccc3Cl)c2=O)c1	6.30	
O=C(Nc1cccc(Br)c1)Nc1cccn(Cc2ccccc2Cl)c1=O	6.00	
COc1cccc(NC(=O)Nc2cccn(Cc3c(F)cccc3Cl)c2=O)c1	7.60	pIC50 (Cytochrome P450 2C9): 5.43; pIC50 (Cytochrome P450 2D6): < 4.60; pIC50 (Cytochrome P450 3A4): < 4.60; Papp [2]: 22 ×10⁻⁶ cm/s; pIC50 (Cytochrome P450 2C19): 5.35
CCc1cccc(NC(=O)Nc2c(C)ccn(Cc3ccccc3Cl)c2=O)c1	< 4.60	
O=C(Nc1cccc(Cl)c1)Nc1cccn(Cc2ccccc2Cl)c1=O	6.00	
O=C(Nc1cccc(Cc2ccccc2)c1)Nc1cccn(Cc2ccccc2Cl)c1=O	< 4.60	
CCc1cccc(NC(=O)Nc2cc(C)cn(Cc3ccccc3Cl)c2=O)c1	6.70	
CCc1ccccc1NC(=O)Nc1cccn(Cc2ccccc2Cl)c1=O	5.40	
O=C(Nc1ccc(C(F)(F)F)cc1)Nc1cccn(Cc2ccccc2Cl)c1=O	< 4.60	
O=C(O)Cc1cccc(NC(=O)Nc2cccn(Cc3ccccc3Cl)c2=O)c1	< 4.60	

Further lines, with some results ahead:

pKi [1]	SMILES	further results
6.40	COc1cccc(NC(=O)Nc2cccn(Cc3ccc(F)cc3Cl)c2=O)c1	
6.60	Cc1cccc(NC(=O)Nc2cccn(Cc3ccccc3Cl)c2=O)c1	
6.40	COc1cccc(NC(=O)Nc2cccn(Cc3cccc(Cl)c3)c2=O)c1	
6.80	COc1cccc(NC(=O)Nc2cccn(Cc3ccccc3Cl)c2=O)c1	Papp [2]: 55 ×10⁻⁶ cm/s; clearance [3]: 24 mL/min/kg; half-life [4]: 1.3 h; Vd [5]: 3.4 L/kg; bioavailability [6]: 27%
5.90	COc1cccc(NC(=O)Nc2cccn(Cc3ccc(F)cc3)c2=O)c1	
6.50	COc1cccc(NC(=O)Nc2cccn(Cc3ccccc3Br)c2=O)c1	
6.10	COc1ccc(Cn2cccc(NC(=O)Nc3cccc(OC)c3)c2=O)cc1	
6.10	COc1cccc(NC(=O)Nc2cccn(Cc3cc(F)ccc3Cl)c2=O)c1	
6.00	COc1cccc(NC(=O)Nc2cccn(Cc3ccc(Cl)cc3)c2=O)c1	
6.30	COc1cccc(NC(=O)Nc2cccn(Cc3ccccc3F)c2=O)c1	
5.50	COc1cccc(NC(=O)Nc2cccn(Cc3ccc(C)cc3)c2=O)c1	
5.60	COc1cccc(NC(=O)Nc2cccn(Cc3ccccc3C)c2=O)c1	
5.70	COc1cccc(Cn2cccc(NC(=O)Nc3cccc(OC)c3)c2=O)c1	
5.90	COc1cccc(NC(=O)Nc2cccn(Cc3cccc(C)c3)c2=O)c1	
6.00	COc1cccc(NC(=O)Nc2cccn(Cc3cccc(F)c3)c2=O)c1	
5.80	O=C(Nc1cccc(F)c1)Nc1cccn(Cc2ccccc2Cl)c1=O	
6.00	COc1cccc(NC(=O)Nc2cccn(Cc3ccccc3)c2=O)c1	
